{"source": "ChEMBL document CHEMBL1121633", "about": "“Neuroleptic 4-aryltetrahydropyrrolo[3,4-b]indoles” (1980)", "key": {"[1]": {"system": "Rattus norvegicus", "assay": "Antipsychotic activity was assessed by ability to antagonize the stereotypy induced in rats by d-amphetamine (5 mg / kg, ip) after 1 h", "assay_type": "functional", "procedure,_shortened": "(§1)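 Rats were housed singly in covered plastic compartments and briefly acclimated. Groups of five received compound ip at doses spaced 0.5 log unit (e.g., 1, 3.2, 10, 32 mg/kg). d-Amphetamine sulfate 5 mg/kg ip was given 1, 5 or 24 h later. One hour after each challenge, at peak amphetamine effect, each rat's most characteristic behavior was rated on a six-point scale.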"}, "[2]": {"system": "Rattus norvegicus", "assay": "Antipsychotic activity was assessed by ability to antagonize the stereotypy induced in rats by d-amphetamine (5 mg / kg, ip) after 5 h", "assay_type": "functional", "procedure,_shortened": "as §1"}, "[3]": {"system": "Rattus norvegicus", "assay": "Antipsychotic activity was assessed by ability to antagonize the stereotypy induced in rats by d-amphetamine (5 mg / kg, ip) after 1 h; Range is 3.2-5.6", "assay_type": "functional", "procedure,_shortened": "as §1"}, "[4]": {"system": "Rattus norvegicus", "assay": "Antipsychotic activity was assessed by ability to antagonize the stereotypy induced in rats by d-amphetamine (5 mg / kg, ip) after 5 h; Range is 10-32", "assay_type": "functional", "procedure,_shortened": "as §1"}, "[5]": {"system": "Rattus norvegicus", "assay": "Antipsychotic activity was assessed by ability to antagonize the stereotypy induced in rats by d-amphetamine (5 mg / kg, ip) after 24 h; Range is 3.2-10", "assay_type": "functional", "procedure,_shortened": "as §1"}, "[6]": {"system": "Rattus norvegicus", "assay": "Antipsychotic activity was assessed by ability to antagonize the stereotypy induced in rats by d-amphetamine (5 mg / kg, ip) after 5 h; Range is 1.0-3.2", "assay_type": "functional", "procedure,_shortened": "as §1"}, "[7]": {"system": "Rattus norvegicus", "assay": "Antipsychotic activity was assessed by ability to antagonize the stereotypy induced in rats by d-amphetamine (5 mg / kg, ip) after 1 h; Range is 1.0-3.2", "assay_type": "functional", "procedure,_shortened": "as §1"}, "[8]": {"system": "Rattus norvegicus", "assay": "Antipsychotic activity was assessed by ability to antagonize the stereotypy induced in rats by d-amphetamine (5 mg/kg, ip) after 24 h", "assay_type": "functional", "procedure,_shortened": "as §1"}, "[9]": {"system": "Rattus norvegicus", "assay": "Antipsychotic activity was assessed by ability to antagonize the stereotypy induced in rats by d-amphetamine (5 mg/kg, ip) after 5 h; Range is 3.2-10", "assay_type": "functional", "procedure,_shortened": "as §1"}, "[10]": {"system": "Rattus norvegicus", "assay": "Antipsychotic activity was assessed by ability to antagonize the stereotypy induced in rats by d-amphetamine (5 mg/kg, ip) after 1 h; Range is 3.2-10", "assay_type": "functional", "procedure,_shortened": "as §1"}, "[11]": {"system": "Rattus norvegicus", "assay": "Antipsychotic activity was assessed by ability to antagonize the stereotypy induced in rats by d-amphetamine (5 mg / kg, ip) after 5 h; Range is 0.1-0.32", "assay_type": "functional", "procedure,_shortened": "as §1"}, "[12]": {"system": "Rattus norvegicus", "assay": "Antipsychotic activity was assessed by ability to antagonize the stereotypy induced in rats by d-amphetamine (5 mg / kg, ip) after 24 h; Range is 1.0-3.2", "assay_type": "functional", "procedure,_shortened": "as §1"}, "[13]": {"system": "Rattus norvegicus", "assay": "Antipsychotic activity was assessed by ability to antagonize the stereotypy induced in rats by d-amphetamine (5 mg / kg, ip) after 1 h; Range is 0.1-0.32", "assay_type": "functional", "procedure,_shortened": "as §1"}, "[14]": {"system": "Rattus norvegicus", "assay": "Antipsychotic activity was assessed by ability to antagonize the stereotypy induced in rats by d-amphetamine (5 mg/kg, ip) after 1 h; Range is 10-32", "assay_type": "functional", "procedure,_shortened": "as §1"}, "[15]": {"system": "Rattus norvegicus", "assay": "Antipsychotic activity was assessed by ability to antagonize the stereotypy induced in rats by d-amphetamine (5 mg/kg, ip) after 5 h", "assay_type": "functional", "procedure,_shortened": "as §1"}, "[16]": {"system": "Rattus norvegicus", "assay": "Antipsychotic activity was assessed by ability to antagonize the stereotypy induced in rats by d-amphetamine (5 mg / kg, ip) after 1 h; Range is 3.2-10"}, "[17]": {"system": "Rattus norvegicus", "assay": "Antipsychotic activity was assessed by ability to antagonize the stereotypy induced in rats by d-amphetamine (5 mg / kg, ip) after 24 h", "assay_type": "functional", "procedure,_shortened": "as §1"}, "[18]": {"system": "Rattus norvegicus", "assay": "Antipsychotic activity was assessed by ability to antagonize the stereotypy induced in rats by d-amphetamine (5 mg/kg, ip) after 1 h", "assay_type": "functional", "procedure,_shortened": "as §1"}}}
{"smiles": "Cl.Fc1ccc(-n2c3c(c4cc(F)ccc42)CN(Cc2ccccc2)C3)cc1", "values": [{"measurement": "ED50", "setting": "[1]", "result": "> 32", "unit": "mg/kg"}, {"measurement": "ED50", "setting": "[2]", "result": "> 32", "unit": "mg/kg"}]}
{"smiles": "CCCN1Cc2c(n(-c3ccc(F)cc3)c3ccc(F)cc23)C1.I", "values": [{"measurement": "ED50", "setting": "[1]", "result": "> 32", "unit": "mg/kg"}, {"measurement": "ED50", "setting": "[2]", "result": "> 32", "unit": "mg/kg"}]}
{"smiles": "CN1Cc2c(n(-c3ccc(F)cc3)c3ccc(F)cc23)C1.Cl", "values": [{"measurement": "ED50", "setting": "[3]", "result": 3.2, "unit": "mg/kg"}, {"measurement": "ED50", "setting": "[2]", "result": "> 10", "unit": "mg/kg"}]}
{"smiles": "Cl.OC(CCCCN1Cc2c(n(-c3ccc(F)cc3)c3ccc(F)cc23)C1)c1ccc(F)cc1", "note": "(stereo unspecified)", "values": [{"measurement": "ED50", "setting": "[1]", "result": "> 32", "unit": "mg/kg"}, {"measurement": "ED50", "setting": "[4]", "result": 10, "unit": "mg/kg"}]}
{"smiles": "CCOC(=O)N1Cc2[nH]c3ccc(F)cc3c2C1.Cl", "values": [{"measurement": "ED50", "setting": "[1]", "result": "> 32", "unit": "mg/kg"}, {"measurement": "ED50", "setting": "[2]", "result": "> 32", "unit": "mg/kg"}]}
{"smiles": "Cl.OC(CCCN1Cc2c(n(-c3ccc(F)cc3)c3ccc(F)cc23)C1)c1ccc(F)cc1", "note": "(stereo unspecified)", "values": [{"measurement": "ED50", "setting": "[5]", "result": 3.2, "unit": "mg/kg"}, {"measurement": "ED50", "setting": "[6]", "result": 1, "unit": "mg/kg"}, {"measurement": "ED50", "setting": "[7]", "result": 1, "unit": "mg/kg"}]}
{"smiles": "Cl.O=C(CCCN1Cc2c(n(-c3ccc(F)cc3)c3ccc(F)cc23)C1)c1ccc(F)cc1", "values": [{"measurement": "ED50", "setting": "[8]", "result": "> 10", "unit": "mg/kg"}, {"measurement": "ED50", "setting": "[9]", "result": 3.2, "unit": "mg/kg"}, {"measurement": "ED50", "setting": "[10]", "result": 3.2, "unit": "mg/kg"}]}
{"smiles": "Cl.OC(CCCN1CCc2c(c3cc(F)ccc3n2-c2ccc(F)cc2)C1)c1ccc(F)cc1", "note": "(stereo unspecified)", "values": [{"measurement": "ED50", "setting": "[11]", "result": 0.1, "unit": "mg/kg"}, {"measurement": "ED50", "setting": "[12]", "result": 1, "unit": "mg/kg"}, {"measurement": "ED50", "setting": "[13]", "result": 0.1, "unit": "mg/kg"}]}
{"smiles": "Cl.O=C(CCCCN1Cc2c(n(-c3ccc(F)cc3)c3ccc(F)cc23)C1)c1ccc(F)cc1", "values": [{"measurement": "ED50", "setting": "[1]", "result": 32, "unit": "mg/kg"}, {"measurement": "ED50", "setting": "[2]", "result": "> 32", "unit": "mg/kg"}]}
{"smiles": "Cl.OC(CCCN1Cc2c(n(-c3ccc(F)cc3)c3ccc(F)cc23)C1)c1ccccc1", "note": "(stereo unspecified)", "values": [{"measurement": "ED50", "setting": "[8]", "result": "> 32", "unit": "mg/kg"}, {"measurement": "ED50", "setting": "[14]", "result": 10, "unit": "mg/kg"}, {"measurement": "ED50", "setting": "[15]", "result": "> 10", "unit": "mg/kg"}]}
{"smiles": "Cl.Fc1ccc(-n2c3c(c4cc(F)ccc42)CN(CCc2ccccc2)C3)cc1", "values": [{"measurement": "ED50", "setting": "[1]", "result": "> 32", "unit": "mg/kg"}, {"measurement": "ED50", "setting": "[2]", "result": "> 32", "unit": "mg/kg"}]}
{"smiles": "CN(C)CCCN1c2ccccc2Sc2ccc(Cl)cc21", "note": "[CHLORPROMAZINE]", "values": [{"measurement": "ED50", "setting": "[16]", "result": 3.2, "unit": "mg/kg"}, {"measurement": "ED50", "setting": "[17]", "result": 56, "unit": "mg/kg"}, {"measurement": "ED50", "setting": "[2]", "result": 17.8, "unit": "mg/kg"}]}
{"smiles": "CCOC(=O)N1Cc2c(n(-c3ccc(F)cc3)c3ccc(F)cc23)C1", "values": [{"measurement": "ED50", "setting": "[15]", "result": "> 32", "unit": "mg/kg"}, {"measurement": "ED50", "setting": "[18]", "result": "> 32", "unit": "mg/kg"}]}
{"smiles": "Cl.Fc1ccc(-n2c3c(c4cc(F)ccc42)CNC3)cc1", "values": [{"measurement": "ED50", "setting": "[8]", "result": 32, "unit": "mg/kg"}, {"measurement": "ED50", "setting": "[15]", "result": "> 32", "unit": "mg/kg"}, {"measurement": "ED50", "setting": "[18]", "result": "> 32", "unit": "mg/kg"}]}
{"smiles": "Cl.O=C(CCCN1Cc2c(n(-c3ccc(F)cc3)c3ccc(F)cc23)C1)c1ccccc1", "values": [{"measurement": "ED50", "setting": "[1]", "result": "> 32", "unit": "mg/kg"}, {"measurement": "ED50", "setting": "[2]", "result": "> 32", "unit": "mg/kg"}]}
